{"data": "Published values collected from several papers", "target": "MAP kinase-activated protein kinase 5 (MAPKAPK5, Homo sapiens, UniProt Q8IW41)", "Residues used in one study (Q8IW41 1-473)": "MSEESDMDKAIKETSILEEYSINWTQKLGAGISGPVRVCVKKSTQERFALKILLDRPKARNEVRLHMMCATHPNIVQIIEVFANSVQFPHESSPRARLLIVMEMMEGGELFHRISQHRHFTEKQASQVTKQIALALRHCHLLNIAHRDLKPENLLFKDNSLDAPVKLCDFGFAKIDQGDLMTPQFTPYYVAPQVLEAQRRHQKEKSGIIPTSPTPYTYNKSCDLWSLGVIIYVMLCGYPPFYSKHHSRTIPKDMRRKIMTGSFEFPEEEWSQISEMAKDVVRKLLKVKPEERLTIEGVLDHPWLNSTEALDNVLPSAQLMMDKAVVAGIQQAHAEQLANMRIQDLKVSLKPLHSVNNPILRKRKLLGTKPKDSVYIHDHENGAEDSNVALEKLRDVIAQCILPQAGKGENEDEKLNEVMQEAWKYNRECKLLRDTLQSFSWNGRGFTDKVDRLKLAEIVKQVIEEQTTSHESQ", "note": "Each line is one published result; the experiments were not run side by side."}
{"SMILES": "CN(c1nccc(-c2cnn3ncccc23)n1)C1CC1", "effect on": "binding", "concentration": "1 µM", "remaining binding [%]": 99}
{"SMILES": "O=C(c1ccc(Nc2ncc(Cl)c(-c3ccc(Cl)s3)n2)cc1)N1CCC(N2CCCC2)CC1", "effect on": "binding", "method": "competition with immobilised ligand", "concentration": "1 µM", "remaining binding [%]": 100}
{"SMILES": "CN(C)CC#Cc1ccc(OCCCc2sc(N3CCc4cccc(C(=O)Nc5nc6ccccc6s5)c4C3)nc2C(=O)O)c(F)c1", "effect on": "cell-free assay", "method": "competition with immobilised ligand", "concentration": "1 µM", "remaining binding [%]": 99}
{"SMILES": "COc1ncc2cc3ccccc3nc2c1C#N", "effect on": "cell-free assay", "method": "competition with immobilised ligand", "concentration": "5 µM", "remaining binding [%]": 83}
{"SMILES": "CN(C)c1nccc(-c2cnc3ncccn23)n1", "effect on": "binding", "concentration": "1 µM", "remaining binding [%]": 93}
{"SMILES": "C=CC(=O)N1CCC(C(=O)NCC(=O)N2CCN(c3nc(-c4cnc(N)nc4C(F)F)nc(N4CCOCC4)n3)CC2)CC1", "effect on": "binding", "method": "competition with immobilised ligand", "concentration": "1 µM", "remaining binding [%]": 92}
{"SMILES": "O=C(NCCCN1CCOCC1)c1ccc(Nc2ncc(Cl)c(-c3ccc(Cl)s3)n2)cc1", "effect on": "binding", "method": "competition with immobilised ligand", "concentration": "1 µM", "remaining binding [%]": 100}
{"SMILES": "C[C@H](c1cccc(C#N)c1)n1cc(Cl)cc(C(N)=O)c1=N", "effect on": "cell-free assay", "method": "competition with immobilised ligand", "concentration": "1 µM", "remaining binding [%]": 84}
{"SMILES": "COc1cnc(Nc2cccc(S(N)(=O)=O)c2)nc1N1CCN(c2ccccc2)C(=O)C1", "effect on": "binding", "method": "competition with immobilised ligand", "concentration": "1 µM", "remaining binding [%]": 100}
{"SMILES": "Cn1cc(Cl)c2c(Oc3c(F)cc(Nc4cc(Cl)nc(N)n4)cc3F)ccnc21", "effect on": "cell-free assay", "method": "competition with immobilised ligand", "concentration": "0.1 µM", "remaining binding [%]": 100}
{"SMILES": "C[C@H]1CCN(c2nccc(-c3cnn4ncccc34)n2)C1", "effect on": "binding", "concentration": "1 µM", "remaining binding [%]": 69}
{"SMILES": "O=C(NCCCN1CCOCC1)c1ccc(Nc2nccc(-c3cc4ccccc4s3)n2)cc1", "effect on": "binding", "method": "competition with immobilised ligand", "concentration": "1 µM", "remaining binding [%]": 82}
{"SMILES": "CC(=O)Nc1c(C(C)=O)c(=O)n(C)c2nc(-c3ccc(Cl)cc3Cl)c(-c3ccc(Cl)cc3)cc12", "effect on": "cell-free assay", "method": "competition with immobilised ligand", "concentration": "1 µM", "remaining binding [%]": 100}
{"SMILES": "O=C(Nc1c[nH]nc1C(=O)NC1CCNCC1)c1cc(F)cc(F)c1", "effect on": "binding", "method": "competition with immobilised ligand", "concentration": "1 µM", "remaining binding [%]": 94}
{"SMILES": "N[C@@H]1CCN(c2nccc(-c3cnn4ncccc34)n2)C1", "effect on": "binding", "concentration": "1 µM", "remaining binding [%]": 100}
{"SMILES": "O=C(Nc1ccc(Oc2ccc(F)cc2)cc1)N1CCc2ncccc2[C@H]1c1ccc(F)cc1", "effect on": "cell-free assay", "method": "competition with immobilised ligand", "concentration": "1 µM", "remaining binding [%]": 75}
{"SMILES": "CN(C)c1ncc(F)c(-c2cnn3ncccc23)n1", "effect on": "binding", "concentration": "1 µM", "remaining binding [%]": 74}
{"SMILES": "CS(=O)(=O)c1cc(C2(NC(=O)c3cncc4c3cnn4-c3ccc(F)cc3)CC2)ccn1", "effect on": "cell-free assay", "method": "competition with immobilised ligand", "concentration": "1 µM", "remaining binding [%]": 87}
{"SMILES": "Nc1ncc2c(n1)-c1c([nH]c3ccc(C#CC4CC4)cc13)CCCC2", "effect on": "binding", "method": "competition with immobilised ligand", "concentration": "1 µM", "remaining binding [%]": 97}
